molecular target: T1, Alpha-1A adrenergic receptor (Rattus norvegicus, UniProt P43140); assay: Antagonist affinity [non competitive (irreversible)] at alpha-1A-adrenoceptors on isolated prostatic Vas deferens from rat; type: functional; details: not given
T1 sequence (P43140 whole entry): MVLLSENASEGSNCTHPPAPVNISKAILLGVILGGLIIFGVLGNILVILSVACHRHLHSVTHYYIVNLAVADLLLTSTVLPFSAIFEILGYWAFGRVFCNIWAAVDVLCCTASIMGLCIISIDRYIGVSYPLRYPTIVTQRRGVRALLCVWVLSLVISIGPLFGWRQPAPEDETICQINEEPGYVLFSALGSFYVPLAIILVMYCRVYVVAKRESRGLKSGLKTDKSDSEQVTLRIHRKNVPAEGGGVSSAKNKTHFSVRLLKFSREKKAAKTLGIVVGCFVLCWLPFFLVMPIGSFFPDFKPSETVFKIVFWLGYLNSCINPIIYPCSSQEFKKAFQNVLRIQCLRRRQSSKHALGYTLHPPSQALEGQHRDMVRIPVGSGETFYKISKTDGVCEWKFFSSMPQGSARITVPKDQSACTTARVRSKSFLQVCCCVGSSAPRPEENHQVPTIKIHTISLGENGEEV
Procedure, shortened: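 Rat vas deferens prostatic portion, equilibrated 60 min with washes every 15 min, primed twice with 10 µM noradrenaline, then a basal noradrenaline concentration-response curve (solutions with 0.05% Na₂S₂O₅). Antagonist 30 min, then 30 min washing, then a new curve. Maximal-response decrease expressed as % of control; IC50 read graphically from % inhibition vs log molar concentration, given as pIC50 ± SE.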

Row | Structure (SMILES) | IC50 [µM]
1 | COc1cc2nc(N3CCN(C(=O)c4ccc(CNCCCCCCNCCSSCCNCCCCCCNCc5ccc(C(=O)N6CCN(c7nc(N)c8cc(OC)c(OC)cc8n7)CC6)cc5)cc4)CC3)nc(N)c2cc1OC | 2
2 | COc1cc2nc(N(C)CCCCCCN(C)C(=O)c3cccc(CNCCCCCCNCCSSCCNCCCCCCNCc4cccc(C(=O)N(C)CCCCCCN(C)c5nc(N)c6cc(OC)c(OC)cc6n5)c4)c3)nc(N)c2cc1OC | 0.0457
3 | COc1cc2nc(N3CCN(C(=O)c4cccc(CNCCCCCCNCCSSCCNCCCCCCNCc5cccc(C(=O)N6CCN(c7nc(N)c8cc(OC)c(OC)cc8n7)CC6)c5)c4)CC3)nc(N)c2cc1OC | 3.89
4 | COc1cc2nc(N3CCN(C(=O)c4ccccc4CNCCCCCCNCCSSCCNCCCCCCNCc4ccccc4C(=O)N4CCN(c5nc(N)c6cc(OC)c(OC)cc6n5)CC4)CC3)nc(N)c2cc1OC | 5.01
5 | COc1cc2nc(N(C)CCCCCCN(C)C(=O)c3ccc(CNCCCCCCNCCSSCCNCCCCCCNCc4ccc(C(=O)N(C)CCCCCCN(C)c5nc(N)c6cc(OC)c(OC)cc6n5)cc4)cc3)nc(N)c2cc1OC | 4.68
6 | COc1cc2nc(N(C)CCCCCCN(C)C(=O)c3ccccc3CNCCCCCCNCCSSCCNCCCCCCNCc3ccccc3C(=O)N(C)CCCCCCN(C)c3nc(N)c4cc(OC)c(OC)cc4n3)nc(N)c2cc1OC | 1.86

molecular target: T2, Alpha-1B adrenergic receptor (Rattus norvegicus, UniProt P15823); assay: Antagonist affinity [non competitive (irreversible)] at alpha-1B-adrenoceptors on isolated spleen from rat; type: functional, tissue-based; details: not given
T2 sequence (P15823 whole entry): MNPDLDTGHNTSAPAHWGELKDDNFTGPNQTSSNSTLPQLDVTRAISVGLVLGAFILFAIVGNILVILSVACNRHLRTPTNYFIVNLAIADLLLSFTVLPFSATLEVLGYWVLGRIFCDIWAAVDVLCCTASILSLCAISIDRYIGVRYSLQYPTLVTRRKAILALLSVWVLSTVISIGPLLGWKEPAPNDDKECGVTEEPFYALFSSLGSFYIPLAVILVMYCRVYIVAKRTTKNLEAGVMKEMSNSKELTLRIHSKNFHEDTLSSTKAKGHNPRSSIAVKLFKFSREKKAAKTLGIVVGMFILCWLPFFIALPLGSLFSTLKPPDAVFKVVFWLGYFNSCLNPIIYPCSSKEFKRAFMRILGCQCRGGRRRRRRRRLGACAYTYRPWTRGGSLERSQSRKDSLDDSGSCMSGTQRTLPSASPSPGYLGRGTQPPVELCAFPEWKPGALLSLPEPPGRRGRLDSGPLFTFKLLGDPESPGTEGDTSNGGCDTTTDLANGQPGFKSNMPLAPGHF
Procedure, shortened: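 Isolated rat spleen contracted by (-)-phenylephrine, measured isometrically. Cumulative curves run at 30 min intervals, the second taken as control. Antagonist incubated 30 min, washed 30 min, then a new curve. Loss of maximal response expressed as % of control; IC50 estimated from % inhibition vs log molar concentration plots, reported as pIC50 ± SE of n experiments.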

Row | Structure (SMILES) | IC50 [µM]
7 | COc1cc2nc(N3CCN(C(=O)c4ccc(CNCCCCCCNCCSSCCNCCCCCCNCc5ccc(C(=O)N6CCN(c7nc(N)c8cc(OC)c(OC)cc8n7)CC6)cc5)cc4)CC3)nc(N)c2cc1OC | 41.7
8 | COc1cc2nc(N(C)CCCCCCN(C)C(=O)c3cccc(CNCCCCCCNCCSSCCNCCCCCCNCc4cccc(C(=O)N(C)CCCCCCN(C)c5nc(N)c6cc(OC)c(OC)cc6n5)c4)c3)nc(N)c2cc1OC | 1.74
9 | COc1cc2nc(N3CCN(C(=O)c4cccc(CNCCCCCCNCCSSCCNCCCCCCNCc5cccc(C(=O)N6CCN(c7nc(N)c8cc(OC)c(OC)cc8n7)CC6)c5)c4)CC3)nc(N)c2cc1OC | 55
10 | COc1cc2nc(N3CCN(C(=O)c4ccccc4CNCCCCCCNCCSSCCNCCCCCCNCc4ccccc4C(=O)N4CCN(c5nc(N)c6cc(OC)c(OC)cc6n5)CC4)CC3)nc(N)c2cc1OC | 5.13
11 | COc1cc2nc(N(C)CCCCCCN(C)C(=O)c3ccc(CNCCCCCCNCCSSCCNCCCCCCNCc4ccc(C(=O)N(C)CCCCCCN(C)c5nc(N)c6cc(OC)c(OC)cc6n5)cc4)cc3)nc(N)c2cc1OC | 2.14
12 | COc1cc2nc(N(C)CCCCCCN(C)C(=O)c3ccccc3CNCCCCCCNCCSSCCNCCCCCCNCc3ccccc3C(=O)N(C)CCCCCCN(C)c3nc(N)c4cc(OC)c(OC)cc4n3)nc(N)c2cc1OC | 1.86

molecular target: T3, Alpha-1A adrenergic receptor (Rattus norvegicus) (UniProt P43140); details: not given
T3 sequence (whole entry): T1 sequence (P43140 whole entry)

Row | Structure (SMILES) | pKb
13 | COc1cc2nc(N3CCN(C(=O)c4ccc(C)cc4)CC3)nc(N)c2cc1OC | 7.96
14 | COc1cc2nc(N3CCN(C(=O)c4ccccc4)CC3)nc(N)c2cc1OC | 7.66
15 | COc1cc2nc(N(C)CCCCCCN(C)C(=O)c3cccc(CNCCCCCCNCCCCCCNCCCCCCNCc4cccc(C(=O)N(C)CCCCCCN(C)c5nc(N)c6cc(OC)c(OC)cc6n5)c4)c3)nc(N)c2cc1OC | 8.48
16 | COc1cc2nc(N3CCN(C(=O)c4ccccc4C)CC3)nc(N)c2cc1OC | 6.97
17 | COc1cc2nc(N3CCN(C(=O)c4ccccc4OC)CC3)nc(N)c2cc1OC | 7.34
18 | COc1cc2nc(N3CCN(C(=O)c4cccc(C=O)c4)CC3)nc(N)c2cc1OC | 7.79
19 | COc1cc2nc(N3CCN(C(=O)c4ccc(CNCCCCCCNCCCCCCNCCCCCCNCc5ccc(C(=O)N6CCN(c7nc(N)c8cc(OC)c(OC)cc8n7)CC6)cc5)cc4)CC3)nc(N)c2cc1OC | 6.97

molecular target: T4, Alpha-1B adrenergic receptor (Rattus norvegicus) (UniProt P15823); details: Spleen
T4 sequence (whole entry): T2 sequence (P15823 whole entry)

Row | Structure (SMILES) | pKb
20 | COc1cc2nc(N3CCN(C(=O)c4ccc(C)cc4)CC3)nc(N)c2cc1OC | 7.67
21 | COc1cc2nc(N3CCN(C(=O)c4ccccc4)CC3)nc(N)c2cc1OC | 7.44
22 | COc1cc2nc(N(C)CCCCCCN(C)C(=O)c3cccc(CNCCCCCCNCCCCCCNCCCCCCNCc4cccc(C(=O)N(C)CCCCCCN(C)c5nc(N)c6cc(OC)c(OC)cc6n5)c4)c3)nc(N)c2cc1OC | 7.41
23 | COc1cc2nc(N3CCN(C(=O)c4ccccc4C)CC3)nc(N)c2cc1OC | 7.33
24 | COc1cc2nc(N3CCN(C(=O)c4ccccc4OC)CC3)nc(N)c2cc1OC | 6.77
25 | COc1cc2nc(N3CCN(C(=O)c4cccc(C=O)c4)CC3)nc(N)c2cc1OC | 6.92
26 | COc1cc2nc(N3CCN(C(=O)c4ccc(CNCCCCCCNCCCCCCNCCCCCCNCc5ccc(C(=O)N6CCN(c7nc(N)c8cc(OC)c(OC)cc8n7)CC6)cc5)cc4)CC3)nc(N)c2cc1OC | 7.16

molecular target: T5, Alpha-1D adrenergic receptor (Rattus norvegicus) (UniProt P23944); details: Thoracic aorta
T5 sequence (whole entry): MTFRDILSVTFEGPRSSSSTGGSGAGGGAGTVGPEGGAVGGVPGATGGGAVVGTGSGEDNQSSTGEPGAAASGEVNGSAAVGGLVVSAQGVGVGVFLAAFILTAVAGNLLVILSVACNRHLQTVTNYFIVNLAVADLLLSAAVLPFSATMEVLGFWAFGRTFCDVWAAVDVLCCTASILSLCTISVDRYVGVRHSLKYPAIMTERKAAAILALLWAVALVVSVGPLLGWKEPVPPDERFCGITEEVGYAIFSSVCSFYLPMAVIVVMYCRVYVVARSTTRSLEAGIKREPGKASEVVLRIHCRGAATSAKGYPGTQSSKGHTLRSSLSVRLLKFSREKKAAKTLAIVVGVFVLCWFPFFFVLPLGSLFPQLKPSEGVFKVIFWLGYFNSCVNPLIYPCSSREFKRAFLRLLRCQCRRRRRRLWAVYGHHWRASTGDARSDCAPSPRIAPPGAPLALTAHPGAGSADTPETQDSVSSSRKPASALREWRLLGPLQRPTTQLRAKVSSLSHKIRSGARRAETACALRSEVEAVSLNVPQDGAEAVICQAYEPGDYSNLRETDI

Row | Structure (SMILES) | pKb
27 | COc1cc2nc(N3CCN(C(=O)c4ccc(C)cc4)CC3)nc(N)c2cc1OC | 8.91
28 | COc1cc2nc(N3CCN(C(=O)c4ccccc4)CC3)nc(N)c2cc1OC | 8.86
29 | COc1cc2nc(N(C)CCCCCCN(C)C(=O)c3cccc(CNCCCCCCNCCCCCCNCCCCCCNCc4cccc(C(=O)N(C)CCCCCCN(C)c5nc(N)c6cc(OC)c(OC)cc6n5)c4)c3)nc(N)c2cc1OC | 9.3
30 | COc1cc2nc(N3CCN(C(=O)c4ccccc4C)CC3)nc(N)c2cc1OC | 7.99
31 | COc1cc2nc(N3CCN(C(=O)c4ccccc4OC)CC3)nc(N)c2cc1OC | 7.76
32 | COc1cc2nc(N3CCN(C(=O)c4cccc(C=O)c4)CC3)nc(N)c2cc1OC | 8.07
33 | COc1cc2nc(N3CCN(C(=O)c4ccc(CNCCCCCCNCCCCCCNCCCCCCNCc5ccc(C(=O)N6CCN(c7nc(N)c8cc(OC)c(OC)cc8n7)CC6)cc5)cc4)CC3)nc(N)c2cc1OC | 7.47

— ChEMBL document CHEMBL1134835, “Analogues of prazosin that bear a benextramine-related polyamine backbone exhibit different antagonism toward alpha1-adrenoreceptor subtypes” (J Med Chem, 2001)
